Source: PMC10958515 (ACS Chemical Neuroscience, 2024)
Where two headings read alike, the source gives them in different places.

Experiments:
seizures = conditions: cited from earlier work
hNaV1.5 = hNaV1.5 (Homo sapiens, UniProt Q14524); experiment: Qube automated patch-clamp, NaV subtype inhibition; type: cell-based
hNaV1.1 = hNaV1.1 (Homo sapiens, UniProt P35498); experiment: Qube automated patch-clamp, NaV subtype inhibition; type: cell-based
hNaV1.2 = hNaV1.2 (Homo sapiens, UniProt Q99250); experiment: Qube automated patch-clamp, NaV subtype inhibition; type: cell-based
NaV1.6 [1] = molecular target: T1, NaV1.6 (Homo sapiens, UniProt Q9UQD0); experiment: Steady-state and use-dependent inhibition; type: cell-based; conditions: V0.5 holding potential
T1 sequence (Q9UQD0 whole entry): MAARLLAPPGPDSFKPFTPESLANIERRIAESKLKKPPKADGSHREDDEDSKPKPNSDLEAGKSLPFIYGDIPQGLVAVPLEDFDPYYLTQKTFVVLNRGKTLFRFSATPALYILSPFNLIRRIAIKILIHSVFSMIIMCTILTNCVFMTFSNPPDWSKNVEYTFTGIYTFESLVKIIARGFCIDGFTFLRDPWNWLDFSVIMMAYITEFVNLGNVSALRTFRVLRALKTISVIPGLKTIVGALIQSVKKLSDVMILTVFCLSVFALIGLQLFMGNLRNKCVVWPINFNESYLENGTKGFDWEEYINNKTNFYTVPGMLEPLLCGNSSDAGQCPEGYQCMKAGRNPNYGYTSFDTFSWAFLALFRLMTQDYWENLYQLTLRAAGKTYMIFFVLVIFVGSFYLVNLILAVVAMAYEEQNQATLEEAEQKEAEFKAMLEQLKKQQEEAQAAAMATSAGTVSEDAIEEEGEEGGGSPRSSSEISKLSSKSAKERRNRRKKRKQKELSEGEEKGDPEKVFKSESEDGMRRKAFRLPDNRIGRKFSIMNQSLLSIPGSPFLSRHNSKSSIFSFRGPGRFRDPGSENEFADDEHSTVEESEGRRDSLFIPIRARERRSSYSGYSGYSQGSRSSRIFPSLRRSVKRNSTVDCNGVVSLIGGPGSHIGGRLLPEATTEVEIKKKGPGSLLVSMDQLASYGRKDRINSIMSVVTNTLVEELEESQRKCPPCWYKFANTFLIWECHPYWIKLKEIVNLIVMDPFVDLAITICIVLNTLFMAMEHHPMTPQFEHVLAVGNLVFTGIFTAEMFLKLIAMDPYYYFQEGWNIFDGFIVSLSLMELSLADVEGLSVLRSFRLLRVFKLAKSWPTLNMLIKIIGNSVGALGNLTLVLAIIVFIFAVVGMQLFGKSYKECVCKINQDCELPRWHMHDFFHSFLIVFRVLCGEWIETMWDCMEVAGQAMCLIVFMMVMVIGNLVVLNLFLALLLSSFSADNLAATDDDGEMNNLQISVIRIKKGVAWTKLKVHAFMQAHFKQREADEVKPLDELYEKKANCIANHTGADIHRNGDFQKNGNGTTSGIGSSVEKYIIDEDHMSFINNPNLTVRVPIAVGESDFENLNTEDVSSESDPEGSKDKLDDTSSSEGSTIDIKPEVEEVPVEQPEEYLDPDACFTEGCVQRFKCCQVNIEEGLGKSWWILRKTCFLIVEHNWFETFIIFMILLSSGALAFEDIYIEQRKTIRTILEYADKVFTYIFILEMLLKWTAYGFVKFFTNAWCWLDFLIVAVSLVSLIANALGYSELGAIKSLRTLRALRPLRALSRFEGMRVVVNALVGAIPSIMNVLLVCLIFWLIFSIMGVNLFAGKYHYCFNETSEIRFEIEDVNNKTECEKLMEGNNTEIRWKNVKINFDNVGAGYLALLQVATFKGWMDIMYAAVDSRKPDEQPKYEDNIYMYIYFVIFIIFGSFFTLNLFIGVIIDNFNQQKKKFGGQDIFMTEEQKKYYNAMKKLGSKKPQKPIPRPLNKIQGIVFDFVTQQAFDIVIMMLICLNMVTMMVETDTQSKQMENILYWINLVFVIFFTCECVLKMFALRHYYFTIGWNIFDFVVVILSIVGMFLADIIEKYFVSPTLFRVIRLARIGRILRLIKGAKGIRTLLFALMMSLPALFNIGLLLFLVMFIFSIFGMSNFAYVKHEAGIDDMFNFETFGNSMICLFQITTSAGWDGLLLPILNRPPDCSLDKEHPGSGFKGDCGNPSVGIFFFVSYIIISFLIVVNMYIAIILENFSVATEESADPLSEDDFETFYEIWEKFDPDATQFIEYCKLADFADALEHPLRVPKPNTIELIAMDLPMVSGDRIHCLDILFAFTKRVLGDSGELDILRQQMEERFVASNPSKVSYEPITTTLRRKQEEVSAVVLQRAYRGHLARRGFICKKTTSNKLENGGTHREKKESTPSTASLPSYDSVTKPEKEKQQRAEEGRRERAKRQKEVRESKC
T1 sequence (Q92913 1-192 isoform Q92913-2 partner): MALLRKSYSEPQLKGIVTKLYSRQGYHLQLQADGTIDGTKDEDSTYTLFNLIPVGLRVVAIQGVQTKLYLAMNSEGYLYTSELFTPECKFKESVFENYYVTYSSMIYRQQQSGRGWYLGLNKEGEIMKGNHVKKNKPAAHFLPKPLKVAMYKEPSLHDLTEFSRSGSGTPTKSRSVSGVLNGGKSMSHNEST

NaV = conditions: cited from earlier work
NaV1.6 [2] = molecular target: T1, NaV1.6; experiment: Recovery from inactivation in presence of compound; type: cell-based
Procedure, shortened: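 Human NaV1.6 cells on an automated planar patch-clamp platform at 27 °C. From −120 mV, a 10 s prepulse to 0 mV is followed by a 0 mV test pulse at varying intervals. Mean normalized recovery in compound is fitted biexponentially, and the slow time constant is plotted against concentration. The fraction recovered at 1.7 s quantifies the concentration dependence.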

[3] = IC50 for steady-state inhibition (P1), first pulse

hNaV1.5, sequence (Q14524 whole entry): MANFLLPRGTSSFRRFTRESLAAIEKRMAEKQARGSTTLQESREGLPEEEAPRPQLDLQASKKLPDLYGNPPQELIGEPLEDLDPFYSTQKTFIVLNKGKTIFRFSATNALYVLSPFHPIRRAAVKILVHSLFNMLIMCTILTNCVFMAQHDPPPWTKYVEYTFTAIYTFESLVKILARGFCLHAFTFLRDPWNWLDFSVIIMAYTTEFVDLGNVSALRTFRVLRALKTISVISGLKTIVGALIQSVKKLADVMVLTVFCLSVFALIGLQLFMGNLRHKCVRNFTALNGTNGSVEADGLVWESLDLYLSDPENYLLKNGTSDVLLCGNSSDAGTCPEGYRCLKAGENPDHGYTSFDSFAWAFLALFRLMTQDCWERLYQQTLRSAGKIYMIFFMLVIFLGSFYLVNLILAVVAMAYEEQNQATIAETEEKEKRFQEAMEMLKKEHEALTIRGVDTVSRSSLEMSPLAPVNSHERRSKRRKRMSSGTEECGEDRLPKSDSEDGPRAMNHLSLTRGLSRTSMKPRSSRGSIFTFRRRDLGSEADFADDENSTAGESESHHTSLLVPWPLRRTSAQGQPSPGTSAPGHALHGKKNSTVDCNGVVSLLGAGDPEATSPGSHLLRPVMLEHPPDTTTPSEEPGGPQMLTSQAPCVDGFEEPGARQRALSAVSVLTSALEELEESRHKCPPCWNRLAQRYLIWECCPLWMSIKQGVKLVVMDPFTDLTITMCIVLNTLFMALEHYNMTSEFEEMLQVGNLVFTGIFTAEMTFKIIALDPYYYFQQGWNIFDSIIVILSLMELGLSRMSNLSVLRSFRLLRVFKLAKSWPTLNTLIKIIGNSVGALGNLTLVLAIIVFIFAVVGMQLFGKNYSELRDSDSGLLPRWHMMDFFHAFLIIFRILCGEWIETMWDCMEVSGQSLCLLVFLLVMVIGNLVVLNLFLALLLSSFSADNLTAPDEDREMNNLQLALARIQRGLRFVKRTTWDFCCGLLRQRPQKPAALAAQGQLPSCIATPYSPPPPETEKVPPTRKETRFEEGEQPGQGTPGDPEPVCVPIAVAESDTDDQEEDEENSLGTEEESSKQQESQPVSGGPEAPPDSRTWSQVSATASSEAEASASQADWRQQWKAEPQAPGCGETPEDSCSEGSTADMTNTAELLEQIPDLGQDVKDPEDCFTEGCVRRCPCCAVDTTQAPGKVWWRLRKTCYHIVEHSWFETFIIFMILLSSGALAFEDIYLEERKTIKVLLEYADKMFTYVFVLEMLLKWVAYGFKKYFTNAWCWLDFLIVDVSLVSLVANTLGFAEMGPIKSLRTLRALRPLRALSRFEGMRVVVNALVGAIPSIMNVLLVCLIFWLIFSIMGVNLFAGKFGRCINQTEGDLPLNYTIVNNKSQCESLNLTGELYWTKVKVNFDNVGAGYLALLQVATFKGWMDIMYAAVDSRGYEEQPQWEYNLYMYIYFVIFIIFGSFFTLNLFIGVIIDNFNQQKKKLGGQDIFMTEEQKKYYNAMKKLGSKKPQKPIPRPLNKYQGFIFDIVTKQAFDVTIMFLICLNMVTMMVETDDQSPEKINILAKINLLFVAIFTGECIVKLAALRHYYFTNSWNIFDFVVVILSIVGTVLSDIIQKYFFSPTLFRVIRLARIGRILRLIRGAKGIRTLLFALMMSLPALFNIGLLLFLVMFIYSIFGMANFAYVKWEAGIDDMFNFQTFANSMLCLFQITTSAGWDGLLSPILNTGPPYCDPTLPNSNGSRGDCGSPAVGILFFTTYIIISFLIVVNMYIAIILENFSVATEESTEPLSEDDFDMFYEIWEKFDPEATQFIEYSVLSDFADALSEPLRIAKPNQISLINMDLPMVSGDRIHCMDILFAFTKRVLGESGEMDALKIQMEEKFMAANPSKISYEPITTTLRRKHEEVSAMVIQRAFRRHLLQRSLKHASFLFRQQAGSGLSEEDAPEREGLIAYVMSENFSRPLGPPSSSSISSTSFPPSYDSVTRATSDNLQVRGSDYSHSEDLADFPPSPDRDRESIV

Row | Structure (SMILES) | IC50 (hNaV1.5) [µM] | IC50 (NaV1.6 [1]; [3]) [µM] | potency range (NaV) [µM] | further results
1 | Cc1cc(S(=O)(=O)Nc2cscn2)c(F)cc1N(C)[C@H]1CCN(Cc2ccccc2)C1 [NBI-921352] |  |  |  | efficacy in seizure models in vivo (seizures): efficacious and have improved tolerability in rodent seizure models
2 | NC(=O)N1c2ccccc2C=Cc2ccccc21 [carbamazepine] | 41.1 | 17 |  | IC50 (hNaV1.1): 39.3 µM; IC50 (hNaV1.2): 67.4 µM; IC50 (NaV1.6 [1]; IC50 for UDB (P500), 500th pulse): 16.2 µM
3 | COC[C@@H](NC(C)=O)C(=O)NCc1ccccc1 [lacosamide] |  |  | 10 to 100 | 
4 | Nc1nnc(-c2cccc(Cl)c2Cl)c(N)n1 [lamotrigine] |  |  | 10 to 100 | 
5 | O=C1NC(=O)C(c2ccccc2)(c2ccccc2)N1 [phenytoin] | 23.8 | 12.1 |  | time to fully equilibrate with the inactivated states (NaV1.6 [2]): ≤ 10 s; IC50 (NaV1.6 [1]; read-out: IC50 for UDB (P500), 500th pulse): 6.8 µM
